Screening results: PubChem, Broad Institute
MLL AF4-AF9 inh: inhibitors of AF4 peptide binding to AF9, primary screen, biochemical, AlphaScreen, biotin-AF4 peptide, FLAG-AF9, single point; Protein AF-9 (Homo sapiens), P42568; inhibition, % at 10 µM; hit rate 0.47% among 350,000;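 active means every replicate reaching a set inhibition limit, whatever the replicate mean, cut at about 25% in these data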;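 further: 0% = plate neutral control median and 100% = total signal loss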
PDI inh: inhibitors of human PDI, primary screen, biochemical, turbidity, single point, plate reader; PDI insulin aggregation turbidity, A650, 90 min; inhibition, % at 10 µM; hit rate 0.052% among 350,000;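 active means mean inhibition across replicates of 30% or more, whatever share of single replicates reach that level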
Target sequence (P07237 whole entry, looked up): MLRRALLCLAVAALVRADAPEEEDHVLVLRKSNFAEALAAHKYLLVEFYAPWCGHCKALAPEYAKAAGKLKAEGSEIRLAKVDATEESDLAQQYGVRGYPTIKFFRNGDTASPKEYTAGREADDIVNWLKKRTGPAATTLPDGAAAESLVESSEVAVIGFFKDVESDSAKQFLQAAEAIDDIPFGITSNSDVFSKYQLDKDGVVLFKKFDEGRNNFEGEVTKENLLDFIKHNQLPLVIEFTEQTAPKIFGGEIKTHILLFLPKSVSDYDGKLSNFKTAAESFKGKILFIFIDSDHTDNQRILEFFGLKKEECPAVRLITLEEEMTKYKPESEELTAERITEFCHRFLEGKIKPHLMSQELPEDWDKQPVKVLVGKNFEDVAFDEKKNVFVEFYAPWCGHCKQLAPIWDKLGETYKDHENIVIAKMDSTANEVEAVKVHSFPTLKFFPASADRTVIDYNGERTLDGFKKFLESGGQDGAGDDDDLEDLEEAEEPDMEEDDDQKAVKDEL
FN deposition inh: inhibitors of fibronectin matrix deposition, primary screen, AH1F cells, Alexa488-fibronectin fluorescence, plate reader. AH1F fibroblasts, overnight. inhibition, % at 12.6 µM. hit rate 0.086% among 350,000. AID 743247, 2014;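 active means mean inhibition across replicates of 30% or more, regardless of how many single replicates reach that level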;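 further: positive control wells lacked labelled fibronectin entirely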
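Material: AH1F fibroblast monolayer depositing Alexa488-labelled fibronectin into matrix / Amount: 10000 AH1F cells per well / Signal: fluorescence 485/525 nm / Medium: DMEM, 2% serum / Compound: single dose, pinned / Incubation: 1 h cell adhesion before compound, then overnight fibronectin incubation / Reagent: Alexa488-FN, 24 nM final / Read-out: inhibition of fibronectin deposition signal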
SIRT5 inh: SIRT5 desuccinylase inhibitors, primary screen, biochemical, fluorescence imaging, single point, set 5; Purified SirT5, succinyl-peptide AMC, trypsin-coupled fluorescence; NAD-dependent protein deacylase sirtuin-5, mitochondrial (Homo sapiens), Q9NXA8; inhibition, % at 15 µM; hit rate 1.1% among 330,000; in the data active means inhibition above about 15%
ERp5 block: inhibitors of ERp5-driven insulin aggregation, primary screen, biochemical, turbidity, absorbance 650 nm, single point; 90 min; AID 651711, 2012; hit rate 0.05% among 350,000; Protein disulfide-isomerase A6 (Homo sapiens), Q15084; inhibition, % at 9.99 µM;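 active means mean replicate inhibition above about 25%, with every replicate also reaching it, limit read from the data, passing the limit was not always enough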
* hit, by the source's call; nt = no result given; ! = not active in a repeat. This is a sample that favours compounds with a hit; in the whole collection about 1.3% have one here.

SMILES | MLL AF4-AF9 inh | PDI inh | FN deposition inh | SIRT5 inh | ERp5 block
COc1ccc(S(=O)(=O)Nc2ccc3c(c2)C(=O)N([C@H](C)CO)C[C@@H](C)[C@@H](CN(C)Cc2ccc(C(F)(F)F)cc2)OCCCC[C@@H](C)O3)cc1 | 1 | nt | 15 | 15* | 1
COCC(C)OC(=O)c1c(N)n(CC(C)C)c2nc3ccccc3nc12 (stereo unspecified) | nt | 6 | -8 | nt | nt
C=CC[C@@H](CC(=O)OC(C)(C)C)C(=O)OC[C@@H]1CCCN1C(=O)[C@@H](CC=C)CC(=O)N[C@@H](CO)Cc1ccccc1 | -2 | 3 | 9 | 25* | 2
C[C@@H]1CN([C@H](C)CO)C(=O)Cc2cc(NS(=O)(=O)c3ccc(Cl)cc3)ccc2O[C@@H]1CN(C)Cc1ccc2c(c1)OCO2 | -3 | nt | nt | 8 | -4
CN(C)c1ccc(C(=O)OCC(=O)Nc2ccc(S(N)(=O)=O)cc2)cc1 | nt | 2 | nt | 4 | 8
COc1ccc2c3c([nH]c2c1)[C@@H](CO)N(C(=O)C1CCCC1)CC31CCN(C(=O)NC(C)C)CC1 | -1 | nt | nt | 0 | 27*
C[C@@H]1CN([C@H](C)CO)C(=O)c2cc(NS(=O)(=O)c3ccccc3)ccc2O[C@H]1CN(C)Cc1ccc(Oc2ccccc2)cc1 | 1 | nt | nt | 10 | -4
CCCCNC(=NCc1cccc(C(F)(F)F)c1)Nc1ccccc1 | 3 | 16 | 8 | 20* | 1
C[C@H](CO)N1C[C@H](C)[C@H](CN(C)S(=O)(=O)c2ccc(C#N)cc2)Oc2ncc(C#Cc3ccccc3)cc2C1=O | -1 | nt | nt | 4 | -3
COc1ccc(NC(=O)N(C)C[C@H]2Oc3c(NC(=O)c4nc5ccccc5s4)cccc3C(=O)N([C@@H](C)CO)C[C@@H]2C)cc1 | -1 | nt | 12 | -3 | -7
C[C@@H]1CN([C@@H](C)CO)C(=O)c2cc(NC(=O)c3ccncc3)ccc2O[C@H]1CN(C)Cc1ccc(Oc2ccccc2)cc1 | 0 | nt | 10 | 16* | -2
C[C@@H](O)C#Cc1ccc([C@@H]2[C@H]3CN(C(=O)c4cccc(F)c4)CCCCN3[C@H]2CO)cc1 | nt | nt | nt | 23* | 1
Cc1ccc2c(c1)N(CCCC(=O)NCCCN1CCCC1=O)C(=O)CO2 | 49* | -3 | -5 | -5 | -2
CCC(=O)Nc1nnc(S(=O)(=O)N(CC)c2cc(C)cc(C)c2)s1 | 1 | -5 | -2 | -1 | 6
COCC#Cc1cnc2c(c1)C(=O)N([C@@H](C)CO)C[C@@H](C)[C@@H](CN(C)C(=O)Cc1ccccc1)O2 | -4 | nt | nt | -2 | 0
CCN(CC(=O)Nc1ccc(NC(C)=O)cc1)C(=O)c1cc(-c2ccccc2)nn1-c1ccccc1 | -1 | 0 | -5 | -5 | 8
COc1ccc2nc(C)cc(N/N=C/c3cccc(OC)c3O)c2c1 | 25* | -1 | -7 | -2 | 6
CC(=O)N(C)C[C@H]1Oc2ncc(C#CCC3CCCC3)cc2C(=O)N([C@@H](C)CO)C[C@H]1C | -6 | nt | -6 | 19* | -5
C[C@H]1CN([C@@H](C)CO)C(=O)CCCn2nncc2CO[C@@H]1CN(C)C(=O)c1ccc2ccn(C)c2c1 | 4 | 0 | 3 | 38*! | 3
COc1ccc(C#Cc2ccc3c(c2)O[C@@H](CN(C)C(=O)Nc2cccc(OC)c2)[C@H](C)CN([C@@H](C)CO)S3(=O)=O)cc1 | -1 | 5 | 12 | 16*! | -2
N#Cc1ccc(OCC(=O)NN2Cc3ccccc3C2=N)cc1 | -2 | 9 | -9 | -6 | 4
CC(C)C1C(=O)N(Cc2cn(Cc3ccco3)nn2)CCS(=O)(=O)N1Cc1ccc(-c2ccccc2)cc1 (stereo unspecified) | 2 | 14 | -3 | -2 | -1
COc1cccc(NC(=O)N(C)C[C@H]2Oc3cc(-c4ccccc4F)ccc3S(=O)(=O)N([C@@H](C)CO)C[C@H]2C)c1 | 1 | nt | 5 | 19* | 4
Cc1noc(C)c1CSc1nc2sc(C)c(C)c2c(=O)n1C1CCCC1 | nt | 7 | 7 | 35* | 3
CC(C)N1CCc2c(sc(NC(=O)c3cc4cc([N+](=O)[O-])ccc4s3)c2C(N)=O)C1 | 13 | nt | -7 | 1 | -3
SMILES | MLL AF4-AF9 inh | PDI inh | FN deposition inh | SIRT5 inh | ERp5 block
Cc1cccc(/C(N)=N/OC(=O)COc2ccccc2Cl)c1 | 1 | -5 | -1 | 17* | 3
C[C@H](CO)N1C[C@H](C)[C@@H](CN(C)Cc2ccccc2F)Oc2ncc(/C=C/c3ccccc3)cc2C1=O | 28* | nt | nt | 2 | -2
COc1ccc(C(=O)c2ccc(Cl)cc2)cc1 | nt | -3 | nt | nt | nt
C[N+](C)(C)CCN1CCc2ccccc21 | 0 | nt | 7 | 22* | 0
NC(CCc1ccccc1)c1csc(Nc2ccccn2)n1 (stereo unspecified) | 6 | -13 | nt | -4 | 10
NCCCn1c(C(=O)c2cc(Cl)c(N)c(Cl)c2)c2ccccc2[n+]1[O-] | 7 | 16 | -10 | 40* | -10
O=C1CCC(C(=O)OCC(=O)c2ccccc2)N1 (stereo unspecified) | 0 | 1 | nt | -4 | -4
COc1ccc(N2C(=O)CCC(C(=O)N3CCCCC3)C2c2ccc(OC)c(OC)c2)cc1 (stereo unspecified) | nt | -9 | nt | nt | nt
COc1ccc(CNC(=O)c2cc(=O)c3cc(C)cc(C)c3o2)cc1 | 1 | -13 | -4 | 24* | -3
C[C@@H](CN1C2=NC[C@H](Cc3ccc(O)cc3)N2C[C@H]1Cc1ccc(O)cc1)NC(=O)CCC1CCCCC1 | 17 | 47* | 2 | nt | -1
CCc1nc2ccc(C(=O)Nc3cc(-c4ccccc4)ccc3OC)cn2c1N(CCN(C)C)CC1CC1 | 30* | 6 | -17 | -2 | -6
S=c1[nH]c2ccccc2o1 | -1 | 4 | 17 | -13 | 6
